The record followed here is ChEMBL document CHEMBL1123953, “Studies on prodrugs. 7. Synthesis and antimicrobial activity of 3-formylquinolone derivatives” (J Med Chem, 1988).

Molecules are shown by their SMILES. Converted amounts (≈) assume the structure as drawn. “And” between values parts separate entries of the source, which are not always exact repeats. Equal values may be shown once.

As usually defined, the MIC is the smallest concentration in the dilution series that meets the test's criterion for growth inhibition. One may read the ED50 as the dose that gives a 50% effect, or the effect in half of the subjects. Higher therefore signals a need for a large dose.

The subject of one data set is Klebsiella pneumoniae. Description: In vitro inhibition of growth of Klebsiella pneumoniae (PC-1602). In kind it is functional. An outline of the steps: (§1)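 Agar dilution using serial 2-fold dilutions in Mueller-Hinton agar, with plate concentrations 0.006 to 100 μg/mL. Inoculum approx. 10^6 cfu/mL. Plates incubated at 37 °C for 18 h. MIC taken as the lowest concentration preventing visible bacterial growth.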

Data set [1] relates to Mus musculus. Description: Serum levels in Mice 2 hr after Oral administration of 50 mg/kg; nd= Not detected. In kind it is functional, organism-based. On the set-up: dose 50 mg/kg. In outline: (§2)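 Mice dosed orally at 50 mg/kg, suspended in 0.5% sodium (carboxymethyl)cellulose; prodrugs given at a dose equivalent to 50 mg/kg of parent acid. Mice killed by bleeding at 0.5, 1.0, 2.0 and 4.0 h, and serum obtained by centrifugation. Serum analysed by HPLC, eluting with 5% AcOH/MeOH (70/30). Values given with standard deviation.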

Data set [2] concerns Mus musculus. The experiment in a line: Serum levels in Mice 0.5 hr after Oral administration of 50 mg/kg; nd= Not detected. In kind it is functional, organism-based. On the set-up: dose 50 mg/kg. In outline:
as §2

The next data set has as its system Serratia marcescens. Description: In vitro inhibition of growth of Serratia marcescens (IAM1184). In kind it is functional. An outline of the steps: as §1
In data set [3] the test system is Mus musculus. The experiment in a line: Serum levels in Mice 4 hr after Oral administration of 50 mg/kg; nd= Not detected. In kind it is functional, organism-based. Also on record: dose 50 mg/kg. An outline of the steps: as §2
For a further data set, the system named is Bacillus subtilis. Description: In vitro inhibition of growth of Bacillus subtilis (ATCC 6633). In kind it is functional. In outline: as §1
A further data set concerns Staphylococcus aureus. Description: Inhibition of growth of Staphylococcus aureus (FDA207PJC-1) after incubation at 37 degree Centigrade. In kind it is functional. An outline of the steps: as §1
Data set [4] deals with Escherichia coli. Description: In vitro Inhibition of growth of Escherichia coli(KC-14). In kind it is functional. An outline of the steps: as §1
The test system of data set [5] is Mus musculus. The experiment in a line: Serum levels in Mice 1 hr after Oral administration of 50 mg/kg; nd= Not detected. In kind it is functional, organism-based. On the set-up: dose 50 mg/kg. In outline: as §2
The subject of the next data set is Pseudomonas aeruginosa. The experiment in a line: In vitro inhibition of growth of Pseudomonas aeruginosa(E-2). In kind it is functional. In outline:
as §1

A further data set deals with Proteus vulgaris. Description: In vitro inhibition of growth of Proteus vulgaris(OX-19). In kind it is functional. In outline:
as §1

Data set [6] has as its system Mus musculus. Description: (§3) Inhibition of growth of Escherichia coli (KC-14) upon oral administration in mice. In kind it is functional. In outline: (§4)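 Groups of 10 male ddY mice (20 ± 2 g) were inoculated intraperitoneally with 0.5 mL of E. coli KC-14 at 10 or 100 times the 50% lethal dose. Compounds, suspended in 0.5% sodium (carboxymethyl)cellulose, were given orally 1 h postinfection. Survival was scored after 1 week. ED50 is reported with 95% confidence limits.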

The nature of data set [7]: Area under the curve in concentration/ time. In kind it is ADME. An outline of the steps:
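Mice dosed orally at 50 mg/kg (formyl prodrug at a dose equivalent to 50 mg/kg of parent acid), suspended in 0.5% sodium (carboxymethyl)cellulose. Mice killed by bleeding at 0.5, 1.0, 2.0 and 4.0 h. Blood centrifuged and serum drug levels measured by HPLC. AUC from the serum concentration–time curve, in μg/mL per hour.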

Data set [8] relates to Escherichia coli. The experiment in a line: (§5) Inhibition of growth of Escherichia coli (KC-14) upon oral administration in mice(95%CL). In kind it is functional. An outline of the steps:
(§6)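 Male ddY mice (20 ± 2 g, groups of 10) infected intraperitoneally with 0.5 mL of E. coli KC-14 dilution at 10 or 100 times the 50% lethal dose. Compounds suspended in 0.5% sodium (carboxymethyl)cellulose and given orally 1 h postinfection. Survival scored after 1 week. ED50 derived with 95% confidence limits.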

For data set [9], the system named is Mus musculus. The data set is described as §5. In kind it is functional. An outline of the steps:
as §6

For data set [10], the system named is Escherichia coli. The data set is described as §3. In kind it is functional. An outline of the steps:
as §4

The mark [11] stands for this setting: Klebsiella pneumoniae, read-out: MIC.
The mark [12] stands for this setting: Staphylococcus aureus, read-out: MIC.
Setting [13] is: Proteus vulgaris, read-out: MIC.

Regarding `CCn1cc(C=O)c(=O)c2cc(F)c(N3CCNCC3)cc21`, the MIC was 3.12 µg/mL (≈ 10.3 µM) with Klebsiella pneumoniae (setting [11]); < 100 µg/mL against Serratia marcescens; 12.5 µg/mL (≈ 41.2 µM) against Bacillus subtilis; < 100 µg/mL in the data set with Staphylococcus aureus (setting [12]); 12.5 µg/mL (≈ 41.2 µM) in the data set with Escherichia coli [4]; < 100 µg/mL with Pseudomonas aeruginosa. The MIC in the data set with Proteus vulgaris (setting [13]) is 6.25 µg/mL (≈ 20.6 µM). Moreover, the Serum level result in the data set with Mus musculus [1], in the data set on Mus musculus [2], in the data set on Mus musculus [3] and in the data set on Mus musculus [5] was “Not detected” each time. Besides, the ED50 in the data set with Mus musculus [6] came out at 2.53 mg/kg.

Regarding `CCn1cc(C(=O)O)c(=O)c2cc(F)c(N3CCNCC3)cc21` [NORFLOXACIN], the MIC in the data set on Klebsiella pneumoniae (setting [11]) was 0.05 µg/mL (≈ 0.157 µM); in the data set on Serratia marcescens, 0.2 µg/mL (≈ 0.626 µM); in the data set on Bacillus subtilis, 0.2 µg/mL (≈ 0.626 µM); with Staphylococcus aureus (setting [12]), 0.2 µg/mL (≈ 0.626 µM); against Escherichia coli [4], 0.1 µg/mL (≈ 0.313 µM); against Pseudomonas aeruginosa it was 0.78 µg/mL (≈ 2.44 µM). Further, the MIC in the data set with Proteus vulgaris (setting [13]) turned out to be 0.05 µg/mL (≈ 0.157 µM). Moreover, the AUC in data set [7] is 0.98 µg/mL/h and 1.77 µg/mL/h. In the data set with Escherichia coli [8], this compound displayed an ED50 of 7.68 mg/kg.

For `CCn1cc(C=O)c(=O)c2cc(F)c(N3CCN(C)CC3)cc21`, the MIC with Klebsiella pneumoniae (setting [11]) was 1.56 µg/mL (≈ 4.92 µM); in the data set with Serratia marcescens, 12.5 µg/mL (≈ 39.4 µM); in the data set with Bacillus subtilis it was 3.13 µg/mL (≈ 9.86 µM); in the data set on Staphylococcus aureus (setting [12]) it was 12.5 µg/mL (≈ 39.4 µM); in the data set with Escherichia coli [4] it was 6.25 µg/mL (≈ 19.7 µM); in the data set on Pseudomonas aeruginosa, < 25 µg/mL. Further, the lowest concentration to inhibit growth in the data set with Proteus vulgaris (MIC) was 1.56 µg/mL (≈ 4.92 µM). The compound also yielded an ED50 in the data set with Mus musculus [9] of 0.84 mg/kg.

Regarding `O=Cc1cn(C2CC2)c2cc(N3CCNCC3)c(F)cc2c1=O`, the MIC is 12.5 µg/mL (≈ 39.6 µM) in the data set with Klebsiella pneumoniae (setting [11]); 12.5 µg/mL (≈ 39.6 µM) with Serratia marcescens; 6.25 µg/mL (≈ 19.8 µM) against Bacillus subtilis; 25 µg/mL (≈ 79.3 µM) with Staphylococcus aureus (setting [12]); 3.13 µg/mL (≈ 9.93 µM) in the data set with Escherichia coli [4]; 50 µg/mL (≈ 159 µM) in the data set on Pseudomonas aeruginosa. The MIC in the data set with Proteus vulgaris (setting [13]) was 3.13 µg/mL (≈ 9.93 µM). Moreover, in the data set with Mus musculus [6], the ED50 is 0.49 mg/kg.

Take `CCn1cc(C(=O)O)c(=O)c2cc(F)c(N3CCN(C)CC3)cc21` [PEFLOXACIN]: the minimal inhibitory concentration (MIC) worked out at 0.05 µg/mL (≈ 0.15 µM) in the data set with Klebsiella pneumoniae; 0.05 µg/mL (≈ 0.15 µM) in the data set on Klebsiella pneumoniae (setting [11]); 0.39 µg/mL (≈ 1.17 µM) against Staphylococcus aureus; 0.39 µg/mL (≈ 1.17 µM) with Staphylococcus aureus (setting [12]); 0.05 µg/mL (≈ 0.15 µM) against Proteus vulgaris; 0.05 µg/mL (≈ 0.15 µM) with Proteus vulgaris (setting [13]). Besides, the ED50 worked out at 1.67 mg/kg in the data set on Escherichia coli [10] and 1.67 mg/kg with Escherichia coli [10] (Escherichia coli, po).
